The values below come from article PMC4876142 (Pharmacology Research & Perspectives, 2016).

Entries after “also recorded” stand apart in the source; their conditions may differ.

Test [1] addresses human TRPM3-3 (Homo sapiens, UniProt Q9HCF6). The class given is cell-based. To be noted: 100 μmol/L Dic applied during sustained response; Nif 30 μmol/L.
For test [2], the system named is human TRPM3s (TRPM3_1325, TRPM3-3, TRPM3-9). Kind of test: Whole-cell patch clamp in HEK-TRPM3s cells. The format is cell-based.
The subject of test [3] is human TRPM3-S. In words: Whole-cell patch clamp, constitutive spontaneous currents in HEK-TRPM3-S cells. The format is cell-based. Particulars: 10 and 30 μmol/L Dic; absence of PregS. (Patch clamp records ionic current or voltage across a cell membrane.)
Test [4] concerns wild-type control HEK293 cells. Kind of test: Whole-cell patch clamp in wild-type control HEK293 cells. The format is cell-based, human. To be noted: 10 and 30 μmol/L Dic; cells without TRPM3s. Summed up: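 Untransfected HEK293 cells, whole-cell mode, 2.5–5 MΩ electrodes, 25 ± 1°C. Pipette (mmol/L): Cs-aspartate 110, CsCl 30, MgCl2 1, HEPES 10, EGTA 1, Na2ATP 2, pH 7.2. HEPES-buffered bath at pH 7.4 with 2.2 CaCl2. Ramps from −110 to +90 mV (400 msec) every 10 sec from −10 mV holding. Junction potential corrected, leak uncorrected. Test compound at 10 and 30 μmol/L.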

The target in test [5] is TRPM2 (Homo sapiens, UniProt O94759). Kind of test: Ca2+ measurement in HEK293 cells transfected with TRPM2. The class given is cell-based.
Test [6] deals with TRPM8. Kind of test: Ca2+ measurement in HEK293 cells transfected with TRPM8. The format is cell-based, human. Particulars: 100 μmol/L Dic; Men 100 μmol/L.
The target in test [7] is TRPV4 (Homo sapiens, UniProt Q9HBA0). In words: Ca2+ measurement in HEK293 cells transfected with TRPV4. The format is cell-based.
The target of test [8] is human TRPM3 isoforms (Homo sapiens, UniProt Q9HCF6). The class given is cell-based. To be noted: concentration-dependent.
For test [9], the system named is human COX-1 / COX-2. Particulars: times potent for COX-1; ref Jett et al. 1999; cited from earlier work.
Test [10] relates to TRPC6-like channel. Particulars: 500 μmol/L; without affecting channel conductance; ref Ilatovskaya et al. 2011; cited from earlier work.
The test system of test [11] is TRPC5. Particulars: read-out: IC50 for TRPC5; ref Jiang et al. 2012; cited from earlier work.
Test [12] deals with guinea pig ileum. Particulars: ref Fujimoto et al. 2006; cited from earlier work.
Test [13] deals with mouse. To be noted: ref Tajino et al. 2007; cited from earlier work.
Test [14] relates to mouse TRPM3α2 (mTRPM3α2). To be noted: read-out: IC50 against mTRPM3α2; ref Klose et al. 2011; cited from earlier work.
Test [15] concerns the target endogenous TRPM3 in nIMR-32 cells (Homo sapiens, UniProt Q9HCF6). Kind of test: Ca2+ measurement in differentiated neuronal IMR-32. The format is cell-based. To be noted: 30 μmol/L; some nIMR-32 cells, not non-neuronal IMR-32 cells.

human TRPM3 isoforms, sequence (Q9HCF6 whole entry, canonical isoform): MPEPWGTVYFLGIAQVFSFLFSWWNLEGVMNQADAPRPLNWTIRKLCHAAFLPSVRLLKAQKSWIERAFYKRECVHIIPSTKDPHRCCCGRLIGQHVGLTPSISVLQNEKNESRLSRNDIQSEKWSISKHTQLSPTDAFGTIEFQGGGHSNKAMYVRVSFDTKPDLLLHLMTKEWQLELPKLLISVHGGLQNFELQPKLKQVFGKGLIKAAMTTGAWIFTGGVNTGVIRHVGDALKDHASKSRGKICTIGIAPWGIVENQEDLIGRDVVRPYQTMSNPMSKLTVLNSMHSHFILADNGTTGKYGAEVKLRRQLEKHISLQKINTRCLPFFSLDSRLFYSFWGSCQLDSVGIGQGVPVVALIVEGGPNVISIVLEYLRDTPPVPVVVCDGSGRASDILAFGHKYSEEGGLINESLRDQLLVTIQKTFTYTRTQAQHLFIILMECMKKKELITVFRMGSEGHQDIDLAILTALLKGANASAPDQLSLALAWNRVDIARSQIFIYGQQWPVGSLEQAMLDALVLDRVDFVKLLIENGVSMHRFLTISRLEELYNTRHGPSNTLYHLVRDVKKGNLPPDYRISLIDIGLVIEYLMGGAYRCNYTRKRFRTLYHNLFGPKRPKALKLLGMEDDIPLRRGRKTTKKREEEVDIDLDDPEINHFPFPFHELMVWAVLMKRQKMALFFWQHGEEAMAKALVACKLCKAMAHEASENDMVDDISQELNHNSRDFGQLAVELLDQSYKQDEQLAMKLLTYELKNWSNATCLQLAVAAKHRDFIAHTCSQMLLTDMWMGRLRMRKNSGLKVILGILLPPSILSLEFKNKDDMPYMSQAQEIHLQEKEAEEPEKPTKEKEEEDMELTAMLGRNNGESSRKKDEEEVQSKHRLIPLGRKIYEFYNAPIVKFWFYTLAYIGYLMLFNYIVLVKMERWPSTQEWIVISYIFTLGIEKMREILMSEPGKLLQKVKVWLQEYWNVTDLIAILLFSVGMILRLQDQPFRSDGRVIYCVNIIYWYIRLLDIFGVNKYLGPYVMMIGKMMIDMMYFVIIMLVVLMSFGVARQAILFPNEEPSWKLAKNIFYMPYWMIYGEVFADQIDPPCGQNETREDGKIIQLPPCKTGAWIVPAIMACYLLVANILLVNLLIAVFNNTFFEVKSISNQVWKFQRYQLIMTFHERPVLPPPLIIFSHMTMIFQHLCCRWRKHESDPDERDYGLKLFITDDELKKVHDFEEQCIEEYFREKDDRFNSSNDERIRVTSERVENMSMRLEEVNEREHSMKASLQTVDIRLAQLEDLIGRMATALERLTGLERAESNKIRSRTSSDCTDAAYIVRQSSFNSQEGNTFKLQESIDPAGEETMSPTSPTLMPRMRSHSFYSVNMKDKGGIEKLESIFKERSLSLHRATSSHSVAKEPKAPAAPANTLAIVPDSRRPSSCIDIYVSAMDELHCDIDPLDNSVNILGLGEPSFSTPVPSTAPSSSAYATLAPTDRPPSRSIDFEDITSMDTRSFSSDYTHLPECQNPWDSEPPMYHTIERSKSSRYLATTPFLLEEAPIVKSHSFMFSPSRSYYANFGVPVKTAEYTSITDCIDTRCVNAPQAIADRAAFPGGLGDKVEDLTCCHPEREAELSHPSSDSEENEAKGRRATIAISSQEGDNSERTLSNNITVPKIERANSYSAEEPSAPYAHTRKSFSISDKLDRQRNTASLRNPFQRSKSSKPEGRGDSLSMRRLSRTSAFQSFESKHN
TRPM2, sequence (O94759 whole entry): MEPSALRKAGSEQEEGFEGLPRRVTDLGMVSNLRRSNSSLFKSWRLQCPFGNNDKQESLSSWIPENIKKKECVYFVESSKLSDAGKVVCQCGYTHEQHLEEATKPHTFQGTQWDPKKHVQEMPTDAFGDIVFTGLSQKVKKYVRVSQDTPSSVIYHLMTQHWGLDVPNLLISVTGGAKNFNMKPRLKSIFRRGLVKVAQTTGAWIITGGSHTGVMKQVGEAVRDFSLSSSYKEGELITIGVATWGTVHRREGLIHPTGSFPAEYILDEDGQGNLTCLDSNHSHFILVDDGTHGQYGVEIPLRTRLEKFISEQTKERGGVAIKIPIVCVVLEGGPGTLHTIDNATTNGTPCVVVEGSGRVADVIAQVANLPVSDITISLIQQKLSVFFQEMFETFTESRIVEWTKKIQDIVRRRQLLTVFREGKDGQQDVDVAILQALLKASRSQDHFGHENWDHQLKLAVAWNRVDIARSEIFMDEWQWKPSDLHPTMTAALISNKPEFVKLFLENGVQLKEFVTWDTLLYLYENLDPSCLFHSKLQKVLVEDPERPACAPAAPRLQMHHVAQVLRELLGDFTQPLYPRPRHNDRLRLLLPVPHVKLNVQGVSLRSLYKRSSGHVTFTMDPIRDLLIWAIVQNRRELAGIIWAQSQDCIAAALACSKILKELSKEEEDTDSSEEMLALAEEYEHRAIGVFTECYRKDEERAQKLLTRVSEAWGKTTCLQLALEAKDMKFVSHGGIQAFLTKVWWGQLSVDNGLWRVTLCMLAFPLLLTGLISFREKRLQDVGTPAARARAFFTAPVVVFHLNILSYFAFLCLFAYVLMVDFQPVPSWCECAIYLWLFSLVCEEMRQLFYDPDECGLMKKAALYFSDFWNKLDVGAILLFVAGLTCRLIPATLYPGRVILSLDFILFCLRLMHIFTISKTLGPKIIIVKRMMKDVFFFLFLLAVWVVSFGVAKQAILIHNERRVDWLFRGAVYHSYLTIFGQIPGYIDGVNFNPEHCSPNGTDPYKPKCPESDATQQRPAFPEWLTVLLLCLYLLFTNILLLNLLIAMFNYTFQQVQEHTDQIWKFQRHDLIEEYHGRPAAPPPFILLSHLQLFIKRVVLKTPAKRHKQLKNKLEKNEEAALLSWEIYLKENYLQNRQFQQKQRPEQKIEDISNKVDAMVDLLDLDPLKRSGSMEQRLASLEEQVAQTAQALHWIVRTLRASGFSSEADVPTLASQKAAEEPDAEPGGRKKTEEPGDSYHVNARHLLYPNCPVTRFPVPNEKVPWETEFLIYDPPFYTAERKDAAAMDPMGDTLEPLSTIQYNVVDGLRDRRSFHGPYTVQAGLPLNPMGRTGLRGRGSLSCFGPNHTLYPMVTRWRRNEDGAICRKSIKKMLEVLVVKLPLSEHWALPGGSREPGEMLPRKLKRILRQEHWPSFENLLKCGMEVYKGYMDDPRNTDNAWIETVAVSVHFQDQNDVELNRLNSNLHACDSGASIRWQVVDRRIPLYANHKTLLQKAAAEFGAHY
TRPV4, sequence (Q9HBA0 whole entry, canonical isoform): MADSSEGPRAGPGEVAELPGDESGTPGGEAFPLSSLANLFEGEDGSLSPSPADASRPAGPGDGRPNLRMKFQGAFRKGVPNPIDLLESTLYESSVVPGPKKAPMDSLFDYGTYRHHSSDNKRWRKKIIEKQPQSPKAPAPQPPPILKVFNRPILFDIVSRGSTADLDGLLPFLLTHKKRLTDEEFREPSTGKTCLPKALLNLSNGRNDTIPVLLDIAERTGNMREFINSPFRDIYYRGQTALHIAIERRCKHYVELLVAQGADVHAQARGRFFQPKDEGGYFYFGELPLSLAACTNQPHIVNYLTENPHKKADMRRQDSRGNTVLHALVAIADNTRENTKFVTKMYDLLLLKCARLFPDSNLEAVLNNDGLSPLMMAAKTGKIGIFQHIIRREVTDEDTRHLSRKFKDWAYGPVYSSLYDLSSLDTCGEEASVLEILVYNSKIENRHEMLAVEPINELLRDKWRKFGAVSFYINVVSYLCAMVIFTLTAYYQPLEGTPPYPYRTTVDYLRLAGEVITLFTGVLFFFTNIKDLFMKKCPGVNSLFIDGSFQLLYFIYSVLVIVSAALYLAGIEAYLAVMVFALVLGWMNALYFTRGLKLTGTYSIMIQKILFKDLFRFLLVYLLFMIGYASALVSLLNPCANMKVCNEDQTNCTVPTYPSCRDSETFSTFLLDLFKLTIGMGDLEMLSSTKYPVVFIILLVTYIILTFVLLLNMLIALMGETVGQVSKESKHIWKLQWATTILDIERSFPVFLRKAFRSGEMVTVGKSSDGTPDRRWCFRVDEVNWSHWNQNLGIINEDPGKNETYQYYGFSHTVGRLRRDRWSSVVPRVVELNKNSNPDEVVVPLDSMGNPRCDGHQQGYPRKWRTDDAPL
endogenous TRPM3 in nIMR-32 cells, sequence (Q9HCF6 whole entry): as the sequence (Q9HCF6 whole entry, canonical isoform) above

On to `O=C(O)Cc1ccccc1Nc1c(Cl)cccc1Cl` [Dic, diclofenac], for which the “Nif-evoked sustained Ca2+ response versus PregS response” value in test [1] is “clearly resistant”. Moreover, the “reversibility of current inhibition after withdrawal” value in test [2] (10 and 30 μmol/L Dic, 30 μmol/L PregS) is recorded as “immediately reversed”. The “effect on PregS-evoked inward and outward currents” value in [2] (10 and 30 μmol/L Dic, 30 μmol/L PregS, whole-cell) is “inhibited”. Further, in [2] (comparison between -80 mV and +80 mV), the “voltage dependence of inhibition” value is “voltage‐independent”. In addition, the “effect on constitutive spontaneously active TRPM3-S currents” value in test [3] is “substantially inhibited; also recorded: significantly inhibited”. For the same molecule, the “effect on small basal currents evoked by ramp voltage commands” value in [4] is given as “did not affect”. Besides, the IC50 (in general, the concentration at which inhibition is half-maximal) in test [5] is greater than 100 µM; in test [7], greater than 100 µM; in test [11], 170 µM. Moreover, in test [5] (100 μmol/L Dic, H2O2 1 mmol/L), the “effect on H2O2-induced Ca2+ response” value is given as “failed to inhibit”. Further, the “effect on Men-induced Ca2+ response” value in test [6] is given as “failed to inhibit; also recorded: resistant”. Further, in [7] (100 μmol/L Dic, GSK 3 nmol/L), the “effect on GSK-induced Ca2+ response” value was “failed to inhibit”. Besides, the “effect on Nif-induced TRPM3-dependent Ca2+ responses” value in test [8] (30 μmol/L Nif) is given as “significantly inhibited”. Also, the “preference to inhibit COX-1 than COX-2” value in test [9] is 1.6 times. Further, in [10], the “effect on TRPC6-like channel activity” value is “decreased”. The “effect on capsaicin-induced ileum relaxation” value in [12] is listed as “no effects”. In addition, the “effect on Men-evoked hyperthermia” value in test [13] is reported as “no effects”.
Regarding `COc1ccc2c(c1)c(CC(=O)O)c(C)n2C(=O)c1ccc(Cl)cc1` [Ind, indomethacin], the “preference to inhibit COX-1 than COX-2” value in [9] is 25 times.
Take `COC(=O)C1=C(C)NC(C)=C(C(=O)OC)C1c1ccccc1[N+](=O)[O-]` [Nif, nifedipine]: the “agonist effect on intracellular Ca2+ concentration” value in test [8] is listed as “induced Ca^2+ response”.
`Cc1cccc(Nc2ccccc2C(=O)O)c1C` [mefenamic acid]: in [14], the IC50 was 6.6 µM.
As for pregnenolone sulfate [PregS], in test [15], the “agonist Ca2+ response in nIMR-32 cells” value is given as “evoked a Ca^2+ response”. For the same molecule, the “agonist effect on intracellular Ca2+ concentration” value in [8] is on record as “induced elevation”.
